Measurements as given in ChEMBL document CHEMBL4017544 (J Med Chem, 2017).
Active and inactive are the calls of the source. No cut-off for these calls is given here.

What was measured:
[1] = tested on: Mus musculus; assay: Renoprotective activity in db/db mouse assessed as reduction in thickening of capillary walls in glomeruli at 1 to 2 mg/kg, ip administered trice per week for 12 consecutive weeks measured at 11 weeks post dose by H/E-staining based microscopic analysis; assay type: functional, organism-based
How it was run: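 Male db/db mice, 8 weeks old, were randomized and dosed i.p. three times weekly for 12 weeks (vehicle: 5% Tween-80 in 0.9% saline; n = 6 per group). Kidneys were fixed in 4% PFA and paraffin-embedded. 5 μm sections were stained with HE, PAS or Masson's trichrome and examined at ×400.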

[2] = target: T1, Inhibitor of nuclear factor kappa-B kinase subunit beta (Homo sapiens) (UniProt O14920); assay: Inhibition of IKKbeta (unknown origin) transfected in HEK293 cells assessed as TNFalpha-induced NFkappaB activation at 200 to 1000 nM administered 6 hrs after TNFalpha stimulation measured for 24 hrs by NFkappaB-driven luciferase reporter gene assay; assay type: cell-based
T1 sequence (whole entry): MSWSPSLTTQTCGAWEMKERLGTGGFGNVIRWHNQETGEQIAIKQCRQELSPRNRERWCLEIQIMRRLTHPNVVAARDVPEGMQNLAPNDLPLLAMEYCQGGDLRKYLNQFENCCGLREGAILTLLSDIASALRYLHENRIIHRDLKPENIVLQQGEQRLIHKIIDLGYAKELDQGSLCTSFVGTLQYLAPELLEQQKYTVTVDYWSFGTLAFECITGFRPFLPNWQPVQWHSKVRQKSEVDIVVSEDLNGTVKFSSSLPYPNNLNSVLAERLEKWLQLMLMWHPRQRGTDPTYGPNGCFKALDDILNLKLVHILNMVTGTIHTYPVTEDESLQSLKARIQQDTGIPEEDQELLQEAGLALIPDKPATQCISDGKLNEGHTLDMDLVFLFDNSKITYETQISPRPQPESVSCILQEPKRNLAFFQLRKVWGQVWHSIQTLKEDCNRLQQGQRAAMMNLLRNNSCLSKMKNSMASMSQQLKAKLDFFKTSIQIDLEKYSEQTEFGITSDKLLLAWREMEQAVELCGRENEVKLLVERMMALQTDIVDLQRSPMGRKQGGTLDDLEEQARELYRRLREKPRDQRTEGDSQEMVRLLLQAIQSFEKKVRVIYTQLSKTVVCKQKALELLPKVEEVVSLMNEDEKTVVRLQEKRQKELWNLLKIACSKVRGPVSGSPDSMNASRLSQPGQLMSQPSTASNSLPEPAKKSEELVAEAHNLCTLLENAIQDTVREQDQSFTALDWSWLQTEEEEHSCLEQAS
How it was run: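 HEK293 cells transfected with an NF-κB-driven luciferase reporter, stimulated with TNF-α and treated in triplicate; luciferase read with a dual-luciferase system.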

[3] = Volume of distribution at steady state in Sprague-Dawley rat at 10 mg/kg, iv measured up to 24 hrs by LC-MS/MS analysis; assay type: ADME, organism-based; settings: in vivo, read-out: Vdss
How it was run: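 Rats received a single 10 mg/kg i.v. dose. Blood was drawn from the suborbital vein at 0, 2, 5, 15, 30 and 60 min and at 1.5, 2, 4, 6, 8, 12 and 24 h, and plasma was analyzed by LC-MS/MS. n = 3, mean ± SD.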

[4] = tested on: Mus musculus; assay: Antidiabetic nephropathic activity in db/db mouse assessed as reduction in plasma creatinine levels at 1 to 2 mg/kg, ip administered thrice per week for 12 consecutive weeks measured at 11 weeks post dose; assay type: functional, organism-based
[5] = target: Kelch-like ECH-associated protein 1 (Homo sapiens) (UniProt Q14145); assay: Inhibition of Keap1/Nrf2 (unknown origin) interaction transfected in HEK293 cells assessed as upregulation of HO-1 mRNA expression at 200 to 1000 nM after 48 hrs by quantitative RT-PCR analysis; assay type: cell-based
Sequence of Kelch-like ECH-associated protein 1 (Homo sapiens) (Q14145 whole entry): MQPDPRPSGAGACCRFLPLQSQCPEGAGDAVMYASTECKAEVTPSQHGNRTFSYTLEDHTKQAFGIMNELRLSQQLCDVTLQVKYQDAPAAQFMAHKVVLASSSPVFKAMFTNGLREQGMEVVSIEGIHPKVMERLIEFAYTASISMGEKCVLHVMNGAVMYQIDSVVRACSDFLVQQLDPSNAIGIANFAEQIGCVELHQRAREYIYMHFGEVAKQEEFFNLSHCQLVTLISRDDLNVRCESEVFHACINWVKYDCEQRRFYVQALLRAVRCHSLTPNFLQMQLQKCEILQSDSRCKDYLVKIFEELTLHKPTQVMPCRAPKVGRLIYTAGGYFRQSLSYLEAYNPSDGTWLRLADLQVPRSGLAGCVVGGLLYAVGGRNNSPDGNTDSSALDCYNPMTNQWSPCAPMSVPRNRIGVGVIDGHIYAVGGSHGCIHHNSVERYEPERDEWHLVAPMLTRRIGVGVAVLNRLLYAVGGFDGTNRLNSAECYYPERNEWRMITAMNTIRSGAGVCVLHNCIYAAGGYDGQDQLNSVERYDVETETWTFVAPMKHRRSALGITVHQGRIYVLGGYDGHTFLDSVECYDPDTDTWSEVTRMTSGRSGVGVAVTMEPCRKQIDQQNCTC
How it was run: (§1)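 HEK293 cells (ATCC; high-glucose DMEM, 10% FBS) were treated in triplicate for 48 h. For the reporter read-out, cells were transfected with an ARE-dependent luciferase plasmid and luciferase activity was measured. For mRNA, total RNA was extracted with TRIzol and reverse transcribed, and target transcripts were quantified by qRT-PCR relative to GAPDH using the 2−ΔΔCt method. Three independent experiments, mean ± SD.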

[6] = target: Kelch-like ECH-associated protein 1 (Homo sapiens) (UniProt Q14145); assay: Inhibition of Keap1/Nrf2 (unknown origin) interaction transfected in HEK293 cells assessed as upregulation of NQO1 mRNA expression at 200 to 1000 nM after 48 hrs by quantitative RT-PCR analysis; assay type: cell-based; how it was run: as §1
[7] = tested on: HEK293; assay: Effect on Nfr2 mRNA expression in HEK293 cells harboring Keap1 at 200 to 1000 nM after 48 hrs by quantitative RT-PCR analysis; assay type: functional, cell-based; settings: Homo sapiens
How it was run: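 HEK293 cells treated in triplicate at 200 or 1000 nM for 48 h; Nrf2 mRNA relative to GAPDH by quantitative RT-PCR using the 2−ΔΔCt method; mean ± SD from three experiments.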

[8] = tested on: Mus musculus; assay: Renoprotective activity in db/db mouse assessed as reduction in glomerular basement thickening at 1 to 2 mg/kg, ip administered trice per week for 12 consecutive weeks measured at 11 weeks post dose by TEM microscopic analysis; assay type: functional, organism-based
How it was run: (§2)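 Male db/db mice (8 weeks old) were dosed i.p. three times weekly for 12 weeks in 5% Tween-80/0.9% saline, n = 6. Kidney tissue was fixed in 3% glutaraldehyde, cut into 80 nm ultrathin sections and examined by TEM. GBM thickness was measured at 30 random locations from three sections per kidney and averaged per mouse.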

[9] = Drug level in Sprague-Dawley rat liver at 30 mg/kg, ip measured at 90 mins by LC-MS/MS analysis; assay type: ADME, organism-based; settings: read-out: Drug uptake
How it was run: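 Rats given a single ip injection, 20 mg/kg (0.04 mmol) of CDDO-Me or 30 mg/kg (0.04 mmol) of the prodrug; heart, kidney and liver collected over time; parent compound and liberated CDDO-Me measured by LC-MS/MS.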

[10] = target: T1, Inhibitor of nuclear factor kappa-B kinase subunit beta (Homo sapiens); assay: Inhibition of IKKbeta (unknown origin) transfected in HEK293 cells assessed as reduction in TNFalpha-induced upregulation of COX2 mRNA expression at 200 to 1000 nM administered 6 hrs after TNFalpha stimulation measured for 24 hrs by quantitative RT-PCR analysis; assay type: cell-based
How it was run: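 HEK293 cells pretreated with TNF-α (10 ng/mL) for 6 h, then given compound at 200 or 1000 nM for 24 h, in triplicate; iNOS, COX2 and MCP-1 mRNA relative to GAPDH by quantitative RT-PCR, 2−ΔΔCt method; mean ± SD from three experiments.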

[11] = tested on: Mus musculus; assay: Renoprotective activity in db/db mouse assessed as reduction in glomerular basement thickening at 0.65 mg/kg, ip administered trice per week for 12 consecutive weeks measured at 11 weeks post dose by TEM microscopic analysis; assay type: functional, organism-based; how it was run: as §2
[12] = Drug level in Krebs buffer treated with 1-Hydroxyl-2-cyano-3-(4-(methyl-L-glutaminate-N5-yl)-benzyloxy)-12-oxo-oleana-2(3),9(11)-dien-28-oic Acid Methyl Ester assessed as bovine kidney GGT-mediated metabolite formation at 100 uM at pH 7.4 after 8 hrs by HPLC analysis; assay type: ADME, Bos taurus; settings: cattle, pH 7.4, 8 h
How it was run: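 Substrate at 100 μM in Krebs buffer, pH 7.4, 37 °C, with GGT (1 U/mL) and Gly-Gly acceptor (5 mM) for 8 h, in triplicate; acetonitrile (2 volumes) added, enzyme removed by centrifugation, products by HPLC.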

Row | SMILES | Activity [1] | inhibition [2] | Vd [3] [L/kg] | Activity [4] | inhibition [5] | inhibition [6] | Activity [7] | Activity [8] | concentration at 1.5 h [9] [ng/g] | inhibition [10] | Activity [11] | Drug metabolism [12]
1 | COC(=O)[C@@H](N)CCC(=O)Nc1ccc(COC2=C(C#N)[C@H](O)[C@]3(C)C4=CC(=O)[C@@H]5[C@@H]6CC(C)(C)CC[C@]6(C(=O)OC)CC[C@@]5(C)[C@]4(C)CC[C@H]3C2(C)C)cc1 | Active | Active | 35.1 | Active | Active | Active | inactive | Active | 6040 | Active |  | 
2 | COC(=O)[C@]12CCC(C)(C)C[C@H]1[C@H]1C(=O)C=C3[C@@]4(C)C=C(C#N)C(=O)C(C)(C)[C@@H]4CC[C@@]3(C)[C@]1(C)CC2 [BARDOXOLONE METHYL] |  | Active | 29.1 |  | Active | Active | inactive |  |  | Active | Active | Metabolite_Detected
